Measurements reported in ChEMBL document CHEMBL4425187, “A new class of flavonol-based anti-prostate cancer agents: Design, synthesis, and evaluation in cell models” (Bioorg Med Chem Lett, 2016).

Legend:
PC-3 [1] = assay: Potency index, ratio of IC50 for 3',4'-dimethoxyflavonol to IC50 for test compound against human PC3 cells; format: functional
Summary of the method: (§1)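 IC50 from WST-1 proliferation assay in PC-3 (androgen-insensitive) and LNCaP (androgen-sensitive) cells after 3-day exposure at five concentrations, DMSO vehicle control, quercetin positive control. IC50 derived from dose-response curves, mean ± SEM. The index is the parent flavonol IC50 divided by the test compound IC50.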

LNCaP = assay: Potency index, ratio of IC50 for 3',4'-dimethoxyflavonol to IC50 for test compound against human LNCAP cells; format: functional; summary of the method: as §1
PWR-1E = assay: Cytotoxicity against human PWR-1E cells assessed as inhibition of cell proliferation at 10 to 50 uM after 3 days by WST1 assay; format: cell-based; details: 72 h
PC-3 [2] = assay: Induction of apoptosis is human PC3 cells assessed as live cells at 20 uM after 16 hrs by F2N12S/CYTOX AADvanced double-staining based by flow cytometry (reference value: 88%); format: functional
PC-3 [3] = assay: Induction of apoptosis is human PC3 cells assessed as live cells at 10 uM after 16 hrs by F2N12S/CYTOX AADvanced double-staining based by flow cytometry (reference value: 88%); format: functional
PC-3 [4] = assay: Cell cycle arrest in human PC3 cells assessed as accumulation in G2/M phase at 10 uM after 24 hrs by propidium iodide staining-based flow cytometry (reference value: 16%); format: functional
PC-3 [5] = assay: Induction of apoptosis is human PC3 cells assessed as early apoptotic cells at 1 uM after 16 hrs by F2N12S/CYTOX AADvanced double-staining based by flow cytometry (reference value: 3%); format: functional
PC-3 [6] = assay: Induction of apoptosis is human PC3 cells assessed as live cells at 50 uM after 16 hrs by F2N12S/CYTOX AADvanced double-staining based by flow cytometry (reference value: 88%); format: functional
PC-3 [7] = assay: Induction of apoptosis is human PC3 cells assessed as live cells at 100 uM after 16 hrs by F2N12S/CYTOX AADvanced double-staining based by flow cytometry (reference value: 88%); format: functional
PC-3 [8] = assay: Cell cycle arrest in human PC3 cells assessed as accumulation in G0/G1 phase at 10 uM after 20 hrs by propidium iodide staining-based flow cytometry (reference value: 63.7%); format: functional
PC-3 [9] = assay: Induction of apoptosis is human PC3 cells assessed as live cells at 30 uM after 16 hrs by F2N12S/CYTOX AADvanced double-staining based by flow cytometry (reference value: 88%); format: functional
PC-3 [10] = assay: Induction of apoptosis is human PC3 cells assessed as late apoptotic/necrotic cells at 5 uM after 16 hrs by F2N12S/CYTOX AADvanced double-staining based by flow cytometry (reference value: 9%); format: functional
PC-3 [11] = assay: Cell cycle arrest in human PC3 cells assessed as accumulation in G2/M phase at 10 uM after 20 hrs by propidium iodide staining-based flow cytometry (reference value: 17.4%); format: functional
PC-3 [12] = assay: Induction of apoptosis is human PC3 cells assessed as live cells at 1 uM after 16 hrs by F2N12S/CYTOX AADvanced double-staining based by flow cytometry (reference value: 88%); format: functional
PC-3 [13] = assay: Induction of apoptosis is human PC3 cells assessed as early apoptotic cells after 16 hrs by F2N12S/CYTOX AADvanced double-staining based by flow cytometry relative to control; format: functional, cell-based
PC-3 [14] = assay: Induction of apoptosis is human PC3 cells assessed as late apoptotic/necrotic cells at 50 uM after 16 hrs by F2N12S/CYTOX AADvanced double-staining based by flow cytometry (reference value: 9%); format: functional
PC-3 [15] = assay: Induction of apoptosis is human PC3 cells assessed as early apoptotic cells at 30 uM after 16 hrs by F2N12S/CYTOX AADvanced double-staining based by flow cytometry (reference value: 3%); format: functional
PC-3 [16] = assay: Cell cycle arrest in human PC3 cells assessed as accumulation in G0/G1 phase at 10 uM after 24 hrs by propidium iodide staining-based flow cytometry (reference value: 69.4%); format: functional
PC-3 [17] = assay: Induction of apoptosis is human PC3 cells assessed as live cells at 5 uM after 16 hrs by F2N12S/CYTOX AADvanced double-staining based by flow cytometry (reference value: 88%); format: functional
PC-3 [18] = assay: Induction of apoptosis is human PC3 cells assessed as early apoptotic cells at 50 uM after 16 hrs by F2N12S/CYTOX AADvanced double-staining based by flow cytometry (reference value: 3%); format: functional
PC-3 [19] = assay: Induction of apoptosis is human PC3 cells assessed as late apoptotic/necrotic cells at 100 uM after 16 hrs by F2N12S/CYTOX AADvanced double-staining based by flow cytometry (reference value: 9%); format: functional
PC-3 [20] = assay: Induction of apoptosis is human PC3 cells assessed as late apoptotic/necrotic cells at 30 uM after 16 hrs by F2N12S/CYTOX AADvanced double-staining based by flow cytometry (reference value: 9%); format: functional
PC-3 [21] = assay: Induction of apoptosis is human PC3 cells assessed as late apoptotic/necrotic cells at 1 uM after 16 hrs by F2N12S/CYTOX AADvanced double-staining based by flow cytometry (reference value: 9%); format: functional
PC-3 [22] = assay: Induction of apoptosis is human PC3 cells assessed as early apoptotic cells at 100 uM after 16 hrs byF2N12S/CYTOX AADvanced double-staining based by flow cytometry (reference value: 3%); format: functional

SMILES: COc1ccc(-c2oc3ccccc3c(=O)c2OCCCCN2CCOCC2)cc1OC
- Ratio IC50 (PC-3 [1]): 45
- Ratio IC50 (LNCaP): 24

SMILES: CCCCOc1c(-c2ccc(OC)c(OC)c2)oc2ccccc2c1=O
- Ratio IC50 (PC-3 [1]): 24
- Ratio IC50 (LNCaP): 25

SMILES: CCCOc1c(-c2ccc(OC)c(OC)c2)oc2ccccc2c1=O
- Ratio IC50 (PC-3 [1]): 41
- Ratio IC50 (LNCaP): 32

SMILES: CCCCCCOc1c(-c2ccc(OC)c(OC)c2)oc2ccccc2c1=O
- Ratio IC50 (PC-3 [1]): 29
- Ratio IC50 (LNCaP): 16

SMILES: COc1ccc(-c2oc3ccccc3c(=O)c2OCCCN2CCOCC2)cc1OC
- Ratio IC50 (PC-3 [1]): 38
- Ratio IC50 (LNCaP): 14

SMILES: CCOc1c(-c2ccc(OC)c(OC)c2)oc2ccccc2c1=O
- Ratio IC50 (PC-3 [1]): 30
- Ratio IC50 (LNCaP): 21

SMILES: COc1ccc(-c2oc3ccccc3c(=O)c2OCCCCCN2CCOCC2)cc1OC
- Ratio IC50 (PC-3 [1]): 91
- Ratio IC50 (LNCaP): 26

SMILES: CCCCCCCOc1c(-c2ccc(OC)c(OC)c2)oc2ccccc2c1=O
- Ratio IC50 (PC-3 [1]): 5
- Ratio IC50 (LNCaP): 5

SMILES: CCCCN(CCCC)CCCCOc1c(-c2ccc(OC)c(OC)c2)oc2ccccc2c1=O
- Ratio IC50 (PC-3 [1]): 152
- Ratio IC50 (LNCaP): 47

SMILES: CCCCN(CCCC)CCCCCOc1c(-c2ccc(OC)c(OC)c2)oc2ccccc2c1=O
- Ratio IC50 (PC-3 [1]): 102
- Ratio IC50 (LNCaP): 41

SMILES: COc1ccc(-c2oc3ccccc3c(=O)c2O)cc1OC [3-HYDROXY-3',4'-DIMETHOXYFLAVONE]
- Activity (PWR-1E): Non-Toxic

SMILES: CCCCN(CCCC)CCCOc1c(-c2ccc(OC)c(OC)c2)oc2ccccc2c1=O
- Activity (PWR-1E): Non-Toxic
- Activity (PC-3 [2]): 3%
- Activity (PC-3 [3]): 15%
- Activity (PC-3 [4]): 25.1%
- Activity (PC-3 [5]): 4%
- Activity (PC-3 [6]): 0%
- Ratio IC50 (PC-3 [1]): 292
- Activity (PC-3 [7]): 0%
- Activity (PC-3 [8]): 53.8%
- Activity (PC-3 [9]): 1%
- Activity (PC-3 [10]): 5%
- Activity (PC-3 [11]): 32%
- Activity (PC-3 [12]): 89%
- Ratio IC50 (LNCaP): 84
- Activity (PC-3 [13]): Dose-dependent effect
- Activity (PC-3 [14]): 11%
- Activity (PC-3 [15]): 94%
- Activity (PC-3 [16]): 61.3%
- Activity (PC-3 [17]): 50%
- Activity (PC-3 [18]): 88%
- Activity (PC-3 [19]): 61%
- Activity (PC-3 [20]): 5%
- Activity (PC-3 [21]): 6%
- Activity (PC-3 [22]): 39%

SMILES: COc1ccc(-c2oc3ccccc3c(=O)c2OC)cc1OC
- Ratio IC50 (PC-3 [1]): 14
- Ratio IC50 (LNCaP): 12.5

SMILES: COc1ccc(-c2oc3ccccc3c(=O)c2OC(C)C)cc1OC
- Ratio IC50 (PC-3 [1]): 12
- Ratio IC50 (LNCaP): 20

SMILES: CCCCCOc1c(-c2ccc(OC)c(OC)c2)oc2ccccc2c1=O
- Ratio IC50 (PC-3 [1]): 24
- Ratio IC50 (LNCaP): 14
